Variants at the floor of the assay were thinned out.
B1: tRNA (parent)
chain: GUUCCGUUGGCGUAAUGGUAACGCGUCUCCCUCCUAAGGAGAAGACUGCGGGUUCGAGUCCCGUACGGAACG

Variants of: B1
Experiment: yeast fitness relative to wild type (ratio to wild type); higher = fitter; tRNA-Arg(CCU), competitive growth, 37 C, YPD
How it was run: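 Changes in genotype frequencies gave Darwinian fitness relative to wild type. Frequencies were read by 100-nucleotide paired-end sequencing of gene amplicons before and after pooled Saccharomyces cerevisiae strains, carrying tRNA-Arg(CCU) gene variants at the native locus, were competed in YPD at 37°C for 24 hours in six replicates. A genotype was kept only with ≥ 100 starting reads, and estimates < 0.5 were set to 0.5.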

Variant | yeast fitness
C27G C29A C61U | ≤ 0.5
U26C C30U C46A U47G G50A | ≤ 0.5
C27A U32A U59C | ≤ 0.5
C27G C31A A57U | 0.573
C27G C34G A37U | ≤ 0.5
C27A C31G G44C | ≤ 0.5
C27G C30G C31U A42G U54C | ≤ 0.5
C27G C49U A65C | ≤ 0.5
C27A G67A | 0.807
C27A G67C | 0.786
C27A G67U | 0.745
C27A A43C A69C | 0.748
C27G U64C | 0.693
U26G C66U | 0.862
C27G A40C C60U | ≤ 0.5
C27A A43C U54C | 0.624
C27A C61G C66U A69U | ≤ 0.5
C27A A45U G52A | ≤ 0.5
C27G C30U U32C G51C U64A | ≤ 0.5
C27A U28C C29G C61A | 0.664
C27G A42U G48A | ≤ 0.5
C27G C33G C60U C61G | 0.503
C27A G38C | 0.609
C27G U32A C34A C55A | ≤ 0.5

Variant | yeast fitness
C27A C62G A65U | ≤ 0.5
C27G A42G A57G U59G | ≤ 0.5
C27G C30U G67A A70G | ≤ 0.5
C27A G58C | 1.13
C27A A37C G52A U59A | ≤ 0.5
U26G C30G | 0.6
U26C G41C C61G A69C | ≤ 0.5
U26G C46G C61U | 0.824
C27A G39C A57U A70U | ≤ 0.5
C27G A69U | 0.738
C27A C61U C66U | ≤ 0.5
U26C C30G A45U U53A C62U G68C | ≤ 0.5
U26C C33G A36G A42C C49G G58C C62G | ≤ 0.5
U26G A37C G38A A42G G44C A45G C49U A65U | ≤ 0.5
C27A C29U G48A G68C | ≤ 0.5
U26C C62A | 0.762
U26G C29A | 0.578
U26C G38C | 0.717
C27A G38C G51C A69U | ≤ 0.5
U26G G50C A57G | 0.529
U26C C60G | 0.642
C27A U32G G51A G56C A70G | ≤ 0.5
C27G A70U | 0.74
C27G A36C C46U G51C | 0.54

Variant | yeast fitness
U26C G68C | 0.936
U26C C30G C34U C49U | 0.51
C27G C62U A65U | 0.554
C27G A37G U64A | ≤ 0.5
C27G U28A C30G C31U C60A A70C | ≤ 0.5
C27A G52C | 0.562
C27A A65U | 0.678
C27G G52A | 0.941
C27G C31G G68A | ≤ 0.5
U26G G67C | 0.644
U26C C30G A43U G50A | ≤ 0.5
U26C C29G A43U | ≤ 0.5
C27G A42U U53C | ≤ 0.5
U26G G52A | 0.816
U26C C46U G51A | 0.64
U26G C33G G50C | ≤ 0.5
C27A A36U A37U G48C C61U | ≤ 0.5
U26C C61U | 0.956
U26G C46A | 0.949
U26G C27U G56A A65C | ≤ 0.5
U26C C33G U59C | 0.515
C27G C49A G52C C60U | ≤ 0.5
C27G A36U U53A | ≤ 0.5
C27A A36C A42U | ≤ 0.5

Variant | yeast fitness
U26G C27A | 0.647
C27A C31G U54C | 0.744
C27A A36G U53A A70G | ≤ 0.5
C27G A42G C60A | ≤ 0.5
C27G C34U A43C A57U G58A C62G | ≤ 0.5
U26G G48A A57U | 0.598
U26G C49A | 0.703
U26G C49G | 0.851
C27G G58C U59C G63A | ≤ 0.5
C27G U59C C66G | ≤ 0.5
C27G U28G A36G U64C | ≤ 0.5
C27G C30U G56A | ≤ 0.5
C27G A65C A70C | 0.53
C27G U32G A42C C66U | ≤ 0.5
C27G A40C C55G | ≤ 0.5
C27A A57C C66U | 0.538
C27A U35A A43U | ≤ 0.5
C27A C66G A70C | ≤ 0.5
C27A A40G C61G | 0.614
U26G G51C | 0.588
C27G A45U | 0.656
C27G C61U A69U | 0.532
U26C C46U C62U | 0.718
U26C C61G G63A A69U | 0.532

Variant | yeast fitness
C27G A37C A57C | ≤ 0.5
C27G U47C A70U | 0.545
C27G A45C G58C | 0.644
C27G C30G | ≤ 0.5
C27A G41C A43C G48A C66U | 0.546
C27G C61U | 0.594
C27A G44C | 0.782
U26G G63C C66U | ≤ 0.5
C27A C31G G50A | 0.661
C27A U59C A69U | 0.713
C27A A37U C49U C55U C60G A65C | ≤ 0.5
C27G U28A C30G C31U | 0.51
U26C C30G G67C | ≤ 0.5
C27A G39A A42C G48C C60U | ≤ 0.5
C27G U28A A65U | ≤ 0.5
C27G C49A A70U | ≤ 0.5
C27A U28C G67U A70G | ≤ 0.5
C27G A36C | ≤ 0.5
C27A C49U C61A | ≤ 0.5
U26C C34U | 0.716
C27G C29G C30U | ≤ 0.5
U26G U28A A43G C49U C61U G67A | ≤ 0.5
U26C C33G A45G | ≤ 0.5
C27G C62U | 0.688

Variant | yeast fitness
C27A G68C | 0.893
U26G A36G | 0.914
U26C C46A U47G G50A | 0.541
C27A A37U A70U | 0.548
C27A G39C C55G A70C | ≤ 0.5
C27G A42U | 0.721
C27A G39C C55G A65U | ≤ 0.5
C27G A36C G44A | ≤ 0.5
C27G G44C A45G | 0.53
U26C U59C | 0.793
U26C U59A | 0.882
C27G A40G G48A A57C U64A | ≤ 0.5
C27G A43G | 0.636
C27G G58A | 0.698
U26G C33G U35A C55U A65C | ≤ 0.5
C27A G39A A57G | ≤ 0.5
U26C C61U C62G | ≤ 0.5
C27G C30A C34G A45G C62U A69G | ≤ 0.5
C27G C33U | 0.592
U26C U53C A57U C66G | ≤ 0.5
U26C G50A | 0.932
C27G A43C C60G | ≤ 0.5
C27G U54C | ≤ 0.5
U26C G48C G52C A57C G58A | ≤ 0.5

Variant | yeast fitness
C27A C33G G39A C49G | ≤ 0.5
C27A C31U C60G | ≤ 0.5
C27A C31A G52A G58C | ≤ 0.5
C27G U28A C61U A65U A70U | ≤ 0.5
C27G A45C C49U G52A U59C | 0.6
U26C C33G A36U A57U | ≤ 0.5
U26C C27U U59C | 0.702
C27A C31U | 0.941
C27G U59G G68C | 0.582
C27G G44C | 0.569
C27G G44C U47C | ≤ 0.5
U26C C31U A43G G63A | 0.611
C27G U32A U54G | ≤ 0.5
U26G U28A A43G C61U G67A | 0.599
U26G A37U G51A | ≤ 0.5
U26G G48C | 0.805
U26G G48A | 1.08
C27A C30G G41C C61G C62U A69U | 0.557
C27G C31G A43C | 0.545
C27A C46A A69G | 0.582
C27G A40G | 0.594
C27G A40U | 0.682
C27A G39C C46A | ≤ 0.5
